Active and inactive are the calls of the source. The calls are words filed in the database; no cut-off is given here.
What was measured:
[1] = species on record: Gallus gallus; assay: Antiangiogenic activity against chicken chorioallantoic membrane in dark assessed as induction of vascular occlusion at 3.5 to 7 nmol/embryo; type: functional, tissue-based
Method in brief: (§1)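 Fertilized chicken eggs incubated at 37 °C, 65% humidity. On EDD-9, single iv bolus into the main CAM vessel in cremophor EL 5%, EtOH 5% in saline. One minute later, a 0.02 cm2 site with 5–100 μm vessels irradiated at 510–560 nm, 40 mW/cm2 (or left dark). After 24 h, FITC-dextran/Indian ink angiography and damage scoring per Lange et al.; at least 10 embryos, mean ± SEM.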

[2] = test system: HSC-2; assay: Cell cycle arrest in human HSC2 cells irradiated with 4.1 J/cm^2 broad spectrum light assessed as accumulation at G2/M phase at 0.25 uM after 2 hrs by flow cytometry relative to control; type: functional
Method in brief: (§2)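 HSC-2 cells given compound for 2 h, then irradiated with broad-spectrum light (or kept dark). Floating plus trypsinized adherent cells collected at set times after irradiation. Fixed in 70% ice-cold ethanol overnight at 4 °C, then stained 30 min with 20 μg/mL RNase A and 1 μM SYTOX Green. 1 × 10^4 cells read by flow cytometry (488 nm laser, FL1 530/30).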

[3] = test system: HSC-2; assay: Induction of apoptosis in human HSC2 cells irradiated with 4.1 J/cm^2 broad spectrum light assessed as viable cells at 0.5 uM after 4 hrs of irradiation by annexin V-FITC staining; type: functional; settings: HSC-2, light or radiation study, read-out: Activity
Method in brief: (§3)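 HSC-2 cells at 50% confluency in dishes, treated 2 h, then irradiated (4.1 J/cm2 broad spectrum) or kept dark. At intervals, floating and trypsinized cells pooled, washed in cold PBS, resuspended at 1 × 10^6 cells/mL in binding buffer. Stained 15 min in the dark at room temperature with annexin V-FITC and propidium iodide. 1 × 10^4 cells read by flow cytometry (FL1, FL3).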

[4] = test system: HSC-2; assay: Induction of apoptosis in human HSC2 cells irradiated with 4.1 J/cm^2 broad spectrum light assessed as apoptotic cells at 0.5 uM after 4 hrs of irradiation by annexin V-FITC staining; type: functional; method in brief: as §3
[5] = Cellular uptake in human HSC2 cells assessed as intracellular localization in to endoplasmic reticulum labeled with ER-tracker blue-white DPX dye at 100 nM by spinning disk confocal microscopy; type: ADME, cell-based; settings: hsc-2, 0.1 µM
Method in brief: (§4)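 HSC-2 cells grown on glass coverslips, co-incubated at room temperature for 15–30 min with compound plus probe: ER-Tracker 100 nM, LysoTracker 500 nM or Rh123 100 nM. Rinsed in PBS. XY sections at 0.2 μm imaged; excitation 330–385 nm for ER/Lyso probes, 460–490 nm for Rh123, 520–550 nm for photosensitizer.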

[6] = test system: HSC-2; assay: Induction of apoptosis in human HSC2 cells in dark assessed as viable cells at 0.5 uM after 4 hrs of irradiation by annexin V-FITC staining; type: functional; settings: HSC-2, light or radiation study, read-out: Activity; method in brief: as §3
[7] = test system: HSC-2; assay: Cell cycle arrest in human HSC2 cells irradiated with 4.1 J/cm^2 broad spectrum light assessed as accumulation at G1 phase at 0.25 uM after 12 hrs by flow cytometry relative to control; type: functional; method in brief: as §2
[8] = test system: HSC-2; assay: Cell cycle arrest in human HSC2 cells irradiated with 4.1 J/cm^2 broad spectrum light assessed as accumulation at G1 phase at 0.25 uM after 6 hrs by flow cytometry relative to control; type: functional; method in brief: as §2
[9] = test system: HSC-2; assay: Cell cycle arrest in human HSC2 cells irradiated with 4.1 J/cm^2 broad spectrum light assessed as accumulation at sub-G1 phase at 0.25 uM after 8 hrs by flow cytometry relative to control; type: functional; method in brief: as §2
[10] = test system: HSC-2; assay: Cell cycle arrest in human HSC2 cells in dark assessed as accumulation at sub-G1 phase at 0.25 uM after 12 hrs by flow cytometry relative to control; type: functional; method in brief: as §2
[11] = species on record: Gallus gallus; assay: Antiangiogenic activity against chicken chorioallantoic membrane irradiated with 20 to 40 J/cm^2 assessed as induction of vascular occlusion at 3.5 to 7 nmol/embryo; type: functional, tissue-based; method in brief: as §1
[12] = Cellular uptake in human HSC2 cells assessed as intracellular localization in to cytoplasmic membrane at 100 nM by spinning disk confocal microscopy; type: ADME, cell-based; settings: hsc-2, 0.1 µM; method in brief: as §4

In the case of `CC1=C(I)C(C)=[N+]2C1=C(CCC(=O)O)c1c(C)c(I)c(C)n1[B-]2(F)F`, the Activity [1] is reported as “inactive”, the Activity [2] is reported as 39.8% and the viability at 0.5 µM [3] is reported as 91.3%. For the same compound, the Activity [4] was 8.7%, the Drug uptake [5] was “Active” and the viability at 0.5 µM [6] was 97%. For the same compound, the Activity [7] was 44.1%, the Activity [8] was 26.4% and the Activity [9] was 4.4%. The Activity [10] was 3.8%, the Activity [11] was “Active” and the Activity [12] was “Not Active”.
